# Data reported in the RNAGym collection of RNA variant scans (doi:10.1126/science.aae0568).
# Fewer inactive variants are shown than the library holds.
# B1: tRNA (parent)
# chain: GUUCCGUUGGCGUAAUGGUAACGCGUCUCCCUCCUAAGGAGAAGACUGCGGGUUCGAGUCCCGUACGGAACG
# Variants of: B1
# Assay: yeast fitness relative to wild type (ratio to wild type); higher = fitter; tRNA-Arg(CCU), competitive growth, 37 C, YPD
# Outline: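 The tRNA-Arg(CCU) gene variants were made by chemical synthesis with a 3% per-site mutation rate at 69 sites and inserted at the native genomic locus of Saccharomyces cerevisiae. After pooling, the strains were competed in YPD at 37°C for 24 hours in six parallel replicates. Gene amplicons from the start population and each end population were read by 100-nucleotide paired-end sequencing, and Darwinian fitness relative to wild type was taken from genotype frequency changes. Genotypes needed ≥ 100 starting reads, and estimates < 0.5 were set to 0.5.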
row,Variant,yeast fitness
1,G10C U35G A43C U47C C55U C66U,≤ 0.5
2,G10C C29G A40G,≤ 0.5
3,C11A A20G G39A G51A U53A C66U,≤ 0.5
4,G10C A14U C62U,0.51
5,G10C C46A G68C,0.57
6,G10C C27U A36C C61U A65G,≤ 0.5
7,G10C G18A C27G G63C,≤ 0.5
8,G10C C27G A42C C49A A69C,≤ 0.5
9,G10C G18C A42G G68A,≤ 0.5
10,C11A A21G A40G,0.571
11,G10C A21G C29A A43U C55A,0.651
12,G10C A45U C61G,≤ 0.5
13,G10C U26A C33U U53C,0.576
14,G10C A20U A42G C60G,≤ 0.5
15,G10C A42C A43G,≤ 0.5
16,G10C G56C,0.553
17,G10C C30U U54A,≤ 0.5
18,G10C U16A C30U U64A,≤ 0.5
19,G10C C49U C66G,≤ 0.5
20,C11A A21G C31G A36U A65U,≤ 0.5
21,G10C U19C C33G,0.769
22,G10C C31A A37U G63A A65G,≤ 0.5
23,C11A A43U C62G A70U,≤ 0.5
24,G10U A15U C31G G50C U59C C62U,≤ 0.5

row,Variant,yeast fitness
1,G10C G17A U35G,≤ 0.5
2,C11A A42G A43U C46U G67A A69C,≤ 0.5
3,C11A A43G G58C C62U,≤ 0.5
4,G10C C22G C33U A36C A40U,≤ 0.5
5,C11A,0.676
6,G10C C11U A20C A57U,≤ 0.5
7,G10C A36C C55G,≤ 0.5
8,C11A A15U A20C C34G C66U,≤ 0.5
9,G10C A36U A69U,≤ 0.5
10,G10U A43G C46U,≤ 0.5
11,G10C C24A G51A A65G A70C,0.55
12,G10C A57G A69U,0.559
13,G10C A15U C29G C46U G51C A65G,≤ 0.5
14,C11A A15U U16C A21U A36C A37U,≤ 0.5
15,G10C G18C C24U,≤ 0.5
16,G10C A36C G48A C62U,0.555
17,G10C C29G A37G,≤ 0.5
18,G10C C29G A65C,≤ 0.5
19,G10C A45G C61A A70G,≤ 0.5
20,C11A A15C C24G C34A,≤ 0.5
21,C11A A42G A43U C46U,0.532
22,G10C A36G G41A,≤ 0.5
23,C11A A15C C34A C66A,≤ 0.5
24,G10C C11U U26A C49U A65U,≤ 0.5

row,Variant,yeast fitness
1,G10C U26A C49U A65U,0.553
2,G10C A36U A42G G56A U59G,≤ 0.5
3,G10C G38A C61A,0.618
4,G10C A57C U64A,≤ 0.5
5,C11A A21G C34G G38C C62G A69C,≤ 0.5
6,C11A A21G,0.774
7,G10C A36C,0.712
8,G10C A40G,0.588
9,G10C C34A A57U G67C,0.64
10,G10C C33A C62A,0.652
11,G10C C46U A65C,0.621
12,G10C G25C G38C A40G A42G,≤ 0.5
13,G10C C24G C34G U54G A70U,0.703
14,G10C C30G C49G,≤ 0.5
15,G10C C27U A40U A45U,≤ 0.5
16,G10C G52C,≤ 0.5
17,C11A A15U A21U A36C A37U C55U,≤ 0.5
18,C11A A43U C66U,≤ 0.5
19,G10C C27U,0.679
20,G10C C24U C34U A36U C46A A69C,≤ 0.5
21,G10U C24G A45G,≤ 0.5
22,G10C C62A,0.515
23,C11A A45C U53C,0.645
24,C11A A15G C33U A37G,≤ 0.5

row,Variant,yeast fitness
1,G10C C30A C66U,≤ 0.5
2,G10C C30A C66A,≤ 0.5
3,G10C C34G G67A,≤ 0.5
4,G10C C34G G67U,0.584
5,C11A A15G C22G C61U G68A,≤ 0.5
6,C11A A43U U64C,≤ 0.5
7,G10C C33A A45C,0.551
8,G10C C24U C29A A45U C46G U47A G50A U64G,0.575
9,G10C G12C G39A C61U A69C,0.528
10,G10C C11U G25C C30G G67C,0.511
11,G10C A21G,0.633
12,G10C C27U G63C,≤ 0.5
13,G10C G50U,≤ 0.5
14,G10C A42U C61U C62U,≤ 0.5
15,G10C C24U C46U U64C,≤ 0.5
16,G10C A36G C49U,0.551
17,C11A A42U A69U,≤ 0.5
18,G10U G17A C24A,0.643
19,G10C C33A G56C,0.577
20,G10C C31A U32C G39A G52C,≤ 0.5
21,G10C A14G U26A C49U A65U,≤ 0.5
22,G10C C29G A42U,0.554
23,G10C U26A C27U C31G A42U U47A U53C,0.721
24,C11A A21U C55U,0.788

row,Variant,yeast fitness
1,G10C U19A C30G A40C G67C,≤ 0.5
2,C11A A42G C49U A65C,≤ 0.5
3,G10C U26A C33U A70G,≤ 0.5
4,G10C A15U C33A A36U C62U,≤ 0.5
5,G10C A37C C60G,≤ 0.5
6,C11A A37C A45G,≤ 0.5
7,G10C A21C C22G A36G A57C,≤ 0.5
8,C11A A20G C46U G50C C60A A70C,0.632
9,C11A A21C U28A C55U C62U G67C,≤ 0.5
10,G10C A21C C66G,≤ 0.5
11,G10C C60U C62U A70C,≤ 0.5
12,G10C A36U U64C C66U A70C,≤ 0.5
13,C11A A42G A43G C61A,≤ 0.5
14,G10C C27U U47G,0.632
15,G10C C27U A43G C46G A69C,≤ 0.5
16,G10C A57C,≤ 0.5
17,G10C A69C,0.785
18,G10C A69G,0.51
19,G10C A15G U35A G44A A69C,≤ 0.5
20,G10C G25C,0.615
21,G10C A37U G52A,≤ 0.5
22,G10C C11A C49G C55A,≤ 0.5
23,G10C A21G G56U C66A,0.727
24,G10C U19A A37C,0.502

row,Variant,yeast fitness
1,G10C U13C A15C C24U U54C C60A C62A,≤ 0.5
2,G10C C27U A40U A45U G48A C55U C66U,0.591
3,C11A A15G C22U C29A A43U A45G A57U,≤ 0.5
4,G10C C31U,0.78
5,G10C U19G C62G,≤ 0.5
6,G10C A45U G48C,0.53
7,C11A A43G U54C A65C,≤ 0.5
8,C11A A21C A43G C60U C62U A70C,≤ 0.5
9,G10C A21C C30G U32C C60U G67C,0.54
10,G10C C29U C31U A65U,≤ 0.5
11,G10C A43U C46G,≤ 0.5
12,G10C C29G G44C C49A U64C,≤ 0.5
13,G10C C29G A40U C49G,≤ 0.5
14,G10C C29U A40U A65U,≤ 0.5
15,C11A A15G,0.711
16,C11A A15U,0.658
17,G10C A20U C27U C29U A40U C66U,≤ 0.5
18,C11A A40G C49G C62G,0.794
19,C11A A20U C22U G67C,≤ 0.5
20,C11A A43U C49U,0.548
21,C11A A20U C29U C33G,0.578
22,C11A A15G A40G,0.824
23,C11A A20C U28C A37U A40C G48A,≤ 0.5
24,C11A A21G C62G C66U,≤ 0.5

row,Variant,yeast fitness
1,C11A A36C A42G C49A,≤ 0.5
2,G10C G17A A42U,≤ 0.5
3,G10C G51C C61U,≤ 0.5
4,G10C A36U U53A C60A,0.548
5,G10C A37U G52A C66U,≤ 0.5
6,G10C G63A,0.59
7,G10C G63C,≤ 0.5
8,G10C A43C C49U,≤ 0.5
9,G10C U53A,≤ 0.5
10,C11A A42C C46G C60A,≤ 0.5
11,G10C C31A U35C A45U,≤ 0.5
12,G10C C30G C55A,≤ 0.5
13,G10C U16A A65G,≤ 0.5
14,G10C G68U,0.693
15,G10C G18A C22U,0.633
16,G10C C31G C33U,0.698
17,G10C A20G A43G C46U,≤ 0.5
18,C11A A40G A43U U59G,≤ 0.5
19,G10C C34G,0.501
20,G10C C34U,0.565
21,G10C U26A C27U C34U C49U,0.602
22,G10C G63A C66U,≤ 0.5
23,G10C U13A G25A,0.534
